Laboratory results published in ChEMBL document CHEMBL1150597, “Syntheses of two cytotoxic sinapyl alcohol derivatives and isolation of four new related compounds from Ligularia nelumbifolia” (J Nat Prod, 2002).

Experiments:
Format in all cases: functional, cell-based
[1] = test system: KB; assay: Cytotoxicity against human KB cells after 72 hrs
Procedure, shortened: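 KB cells from the American Type Culture Collection; growth monitored after 72 h incubation with compound. IC50 taken as the drug concentration giving 50% growth inhibition.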

[2] = test system: HL-60; assay: Cytotoxicity against human HL60 cells by SRB assay
[3] = test system: A549; assay: Cytotoxicity against human A549 cells by SRB assay

Row | Structure (SMILES) | IC50 [1] [µM] | IC50 [2] [µM] | IC50 [3] [µM]
1 | COc1cc(/C=C/C=O)cc(OC)c1OC/C=C(\C)CCC=C(C)C [NELUMAL A] | 2.6 | 12 | 22
2 | COc1cc(/C=C/CO)cc(OC)c1OC/C=C(\C)CCC=C(C)C [NELUMOL A] | 3 | 6.7 | 34
3 | COc1cc(/C=C/CO)cc(OC)c1OCc1ccccc1 | 860 | – | –
4 | COc1cc(/C=C/CO)cc(OC)c1OCC=C(C)C | 7.8 | – | –
5 | COc1cc(/C=C/C=O)cc(OC)c1OCc1ccccc1 | 640 | – | –
